Source: ChEMBL document CHEMBL4732185, “Synthesis, biological evaluation and structure-activity relationship of novel dichloroacetophenones targeting pyruvate dehydrogenase kinases with potent anticancer activity” (Eur J Med Chem, 2021)

Legend:
[1] = tested on: A-375; experiment: Induction of apoptosis in human A375 cells assessed as late apoptotic cells at 1 uM after 36 hrs by annexinV-FITC/propidium iodide staining based flow cytometric analysis (reference value: 1.02%); type: functional
[2] = tested on: A-375; experiment: Induction of apoptosis in human A375 cells assessed as necrotic cells at 2.5 uM after 36 hrs by annexinV-FITC/propidium iodide staining based flow cytometric analysis (reference value: 1.63%); type: functional
[3] = tested on: PC-3; experiment: Antiproliferative activity against human PC3 cells assessed as growth inhibition after 72 hrs by MTT assay; type: functional, cell-based; settings: Homo sapiens, PC-3, 72 h; read-out: IC50
Procedure, shortened: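 MTT viability assay. Cancer lines seeded at 3000–6000 cells/well and L02 at 7000 cells/well, cultured overnight, then exposed to a full dose range for 72 h. MTT (0.5 mg/mL) added for 4 h, supernatant removed, formazan dissolved in DMSO, absorbance read at 570 nm. IC50 taken as the mean of three independent experiments. Cells grown in DMEM + 10% FBS, 37 °C, 5% CO2.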

[4] = Toxicity in mouse xenografted with human A375 cells assessed as reduction in body weight at 5 mg/kg, im administered once per three days for 21 days; type: organism-based; settings: in vivo, 504 h, time 21 day
Procedure, shortened: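 A375 cells at 80% confluence harvested with trypsin/EDTA, resuspended in serum-free DMEM, and injected subcutaneously into the right flank. Tumours visible at 7 days. Mice randomized to vehicle or 5 mg/kg (n = 4/group), dosed intramuscularly once every three days. Body weight followed over 21 days.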

[5] = tested on: A-375; experiment: Induction of cell cycle arrest in human A375 cells assessed as accumulation at G2 phase at 5 uM after 24 hrs by propidium iodide staining based flow cytometric analysis (reference value: 10.02%); type: functional

- IC50 [3]: 3.8 µM
Compound: CC(C)(CO)c1ccc(Nc2ccc(C(=O)C(Cl)Cl)cc2[N+](=O)[O-])cc1
- Activity [1]: 7.43%
- Activity [2]: 3.17%
- Activity [4]: Non-Toxic
- Activity [5]: 5.71%
